Measured values published in ChEMBL document CHEMBL1137720, “New acyclic nucleosides analogues as potential analgesic, anti-inflammatory, anti-oxidant and anti-microbial derived from pyrimido[4,5-b]quinolines” (2009).

Legend:
Mus musculus [1] = organism: Mus musculus; assay: Analgesic activity in Swiss mouse assessed as reaction time after 90 mins by hot plate test; type: functional
Method in brief: (§1)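 Swiss mice of both sexes, 25–30 g, were housed at 22 ± 1 °C on a 12 h light/dark cycle with free access to diet and water. Hot-plate testing followed Turner's method.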

[2] = Antioxidant activity in Sprague-Dawley rat erythrocytes assessed as ABTS-induced hemolysis after 1 hr; type: functional, Erythrocyte; set-up: concentration or dose not given beside the values
Rattus norvegicus [3] = assay: Antiinflammatory activity in Sprague-Dawley rat assessed as inhibition of carrageenan-induced paw edema after 1 hr; type: functional
Method in brief: (§2)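 Adult female Sprague-Dawley rats, 150–180 g, were used (n = 6 per group). Paw volume increase after carrageenan was read at 1, 2, 3 and 4 h. % edema inhibition was calculated against untreated controls. The reference drug was given orally at 10 mg/kg as an aqueous suspension.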

Rattus norvegicus [4] = assay: Antiinflammatory activity in Sprague-Dawley rat assessed as inhibition of carrageenan-induced paw edema after 2 hrs; type: functional; method in brief: as §2
Staphylococcus aureus = assay: Antibacterial activity against Staphylococcus aureus ATCC 25923 at 100 ug/disk after 24 to 48 hrs by agar disk diffusion method; type: functional; details: read-out: DIZ
Method in brief: (§3)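 Agar disc diffusion used sterile 5 mm filter-paper discs loaded with 100 µg per disc, with DMSO as solvent. Plates were incubated 24–28 h at 37 °C and inhibition zone diameters measured: 6–10 mm slight, 11–15 mm moderate, >15 mm high. For MIC, discs carried varying amounts, and MIC was the lowest amount giving no visible growth.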

Mus musculus [5] = organism: Mus musculus; assay: Analgesic activity in Swiss mouse assessed as reaction time after 60 mins by hot plate test; type: functional; method in brief: as §1
Candida albicans = assay: Antimicrobial activity against Candida albicans ATCC 14053 at 100 ug/disk after 5 days by agar disk diffusion method; type: functional; details: ATCC 14053, 120 h, read-out: DIZ
Nucleic Acid = assay: Inhibition of bleomycin-induced DNA damage assessed as absorbance at 532 nm after 1 hr at 37 degC; type: nucleic-acid assay
Method in brief: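 The 0.5 mL reaction contained calf thymus DNA (0.5 mg/mL), bleomycin sulfate (0.05 mg/mL), MgCl2 (5 mM), FeCl3 (50 µM) and compound at varying concentrations. After 1 h at 37 °C, the reaction was stopped with EDTA. TBA (1%) and HCl (25%) were added, followed by 10 min at 80 °C. After centrifugation, DNA damage was read as A532.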

[6] = Antioxidant activity assessed as inhibition of ABTS-oxidation in 0.1 M phosphate buffer at pH 7; type: functional
Method in brief: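 ABTS (60 µM, 2 mL) was mixed with MnO2 (25 mg/mL) in 0.1 M phosphate buffer pH 7, then shaken, centrifuged and filtered. Radical solution A734 was set to about 0.5. MeOH/buffer served as negative control.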

Escherichia coli = assay: Antibacterial activity against Escherichia coli ATCC 23566 at 100 ug/disk after 24 to 48 hrs by agar disk diffusion method; type: functional; details: read-out: DIZ; method in brief: as §3
Rattus norvegicus [7] = assay: Antiinflammatory activity in Sprague-Dawley rat assessed as inhibition of carrageenan-induced paw edema after 4 hrs; type: functional; method in brief: as §2
Mus musculus [8] = organism: Mus musculus; assay: Analgesic activity in Swiss mouse assessed as reaction time after 30 mins by hot plate test; type: functional; method in brief: as §1
Rattus norvegicus [9] = assay: Antiinflammatory activity in Sprague-Dawley rat assessed as inhibition of carrageenan-induced paw edema after 3 hrs; type: functional; method in brief: as §2
Pseudomonas aeruginosa = assay: Antibacterial activity against Pseudomonas aeruginosa ATCC 10145 at 100 ug/disk after 24 to 48 hrs by agar disk diffusion method; type: functional; details: read-out: DIZ; method in brief: as §3
Aspergillus fumigatus = assay: Antimicrobial activity against Aspergillus fumigatus ATCC 96918 at 100 ug/disk after 5 days by agar disk diffusion method; type: functional; details: ATCC 96918, 120 h, read-out: DIZ

O=c1c2c(-c3ccc(Cl)cc3)c3c(nc2nc2[nH]nc([C@H](O)[C@@H](O)[C@@H](O)[C@H](O)CO)n12)/C(=C/c1ccc(Cl)cc1)CCC3
Activity (Mus musculus [1]): 6.767 s | Activity [2]: 4.01% | inhibition (INH) (Rattus norvegicus [3]): 50% | inhibition (INH) (Rattus norvegicus [4]): 56% | zone of inhibition at 100 µg/disc (Staphylococcus aureus): 20 mm | Activity (Mus musculus [5]): 5.45 s | zone of inhibition at 100 µg/disc (Candida albicans): 11 mm | deltaA (Nucleic Acid): 0.029 | inhibition [6]: 83.7% | zone of inhibition at 100 µg/disc (Escherichia coli): 20 mm | inhibition (INH) (Rattus norvegicus [7]): 50% | Activity (Mus musculus [8]): 3.767 s | inhibition (INH) (Rattus norvegicus [9]): 49.27% | zone of inhibition at 100 µg/disc (Pseudomonas aeruginosa): 19 mm | zone of inhibition at 100 µg/disc (Aspergillus fumigatus): 7 mm

CC(=O)OC[C@@H](OC(C)=O)[C@@H](OC(C)=O)[C@@H](OC(C)=O)[C@@H](OC(C)=O)c1n[nH]c2nc3nc4c(c(-c5ccc(Cl)cc5)c3c(=O)n12)CCC/C4=C\c1ccc(Cl)cc1
Activity (Mus musculus [1]): 2.633 s | Activity [2]: 8.18% | inhibition (INH) (Rattus norvegicus [3]): 18.75% | inhibition (INH) (Rattus norvegicus [4]): 14.8% | zone of inhibition at 100 µg/disc (Staphylococcus aureus): 13 mm | Activity (Mus musculus [5]): 2.667 s | zone of inhibition at 100 µg/disc (Candida albicans): 11 mm | inhibition [6]: 40.7% | zone of inhibition at 100 µg/disc (Escherichia coli): 14 mm | inhibition (INH) (Rattus norvegicus [7]): 19.57% | Activity (Mus musculus [8]): 2.483 s | inhibition (INH) (Rattus norvegicus [9]): 13.28% | zone of inhibition at 100 µg/disc (Pseudomonas aeruginosa): 12 mm | zone of inhibition at 100 µg/disc (Aspergillus fumigatus): 12 mm

NNc1nc2nc3c(c(-c4ccc(Cl)cc4)c2c(=O)[nH]1)CCC/C3=C\c1ccc(Cl)cc1
Activity (Mus musculus [1]): 6.617 s | Activity [2]: 5.45% | inhibition (INH) (Rattus norvegicus [3]): 34.38% | inhibition (INH) (Rattus norvegicus [4]): 34% | zone of inhibition at 100 µg/disc (Staphylococcus aureus): 18 mm | Activity (Mus musculus [5]): 4.067 s | zone of inhibition at 100 µg/disc (Candida albicans): 13 mm | inhibition [6]: 59.3% | zone of inhibition at 100 µg/disc (Escherichia coli): 22 mm | inhibition (INH) (Rattus norvegicus [7]): 35.19% | Activity (Mus musculus [8]): 3.7 s | inhibition (INH) (Rattus norvegicus [9]): 37.68% | zone of inhibition at 100 µg/disc (Pseudomonas aeruginosa): 20 mm | zone of inhibition at 100 µg/disc (Aspergillus fumigatus): 11 mm

O=c1c2c(-c3ccc(Cl)cc3)c3c(nc2nc2[nH]nc([C@H](O)[C@H](O)[C@H](O)[C@H](O)CO)n12)/C(=C/c1ccc(Cl)cc1)CCC3
Activity (Mus musculus [1]): 9.567 s | Activity [2]: 4.23% | inhibition (INH) (Rattus norvegicus [3]): 62.5% | inhibition (INH) (Rattus norvegicus [4]): 44% | zone of inhibition at 100 µg/disc (Staphylococcus aureus): 19 mm | Activity (Mus musculus [5]): 7.4 s | zone of inhibition at 100 µg/disc (Candida albicans): 12 mm | deltaA (Nucleic Acid): 0.026 | inhibition [6]: 81.5% | zone of inhibition at 100 µg/disc (Escherichia coli): 24 mm | inhibition (INH) (Rattus norvegicus [7]): 40.62% | Activity (Mus musculus [8]): 4.65 s | inhibition (INH) (Rattus norvegicus [9]): 42.03% | zone of inhibition at 100 µg/disc (Pseudomonas aeruginosa): 22 mm | zone of inhibition at 100 µg/disc (Aspergillus fumigatus): 16 mm

CC(=O)N1CCN(c2ccc(OCC3COC(Cn4ccnc4)(c4ccc(Cl)cc4Cl)O3)cc2)CC1 (stereo not drawn) [KETOCONAZOLE]
zone of inhibition at 100 µg/disc (Candida albicans): 21 mm | zone of inhibition at 100 µg/disc (Aspergillus fumigatus): 19 mm

O=C1O[C@H]([C@@H](O)CO)C(O)=C1O [ASCORBIC ACID]
Activity [2]: 3.93% | deltaA (Nucleic Acid): 0.026

O=c1[nH]c(=S)[nH]c2nc3c(c(-c4ccccc4)c12)CCC/C3=C\c1ccccc1
Activity (Mus musculus [1]): 2.583 s | Activity [2]: 35.75% | inhibition (INH) (Rattus norvegicus [3]): 31.25% | inhibition (INH) (Rattus norvegicus [4]): 24% | zone of inhibition at 100 µg/disc (Staphylococcus aureus): 14 mm | Activity (Mus musculus [5]): 2.65 s | zone of inhibition at 100 µg/disc (Candida albicans): 11 mm | inhibition [6]: 44.4% | zone of inhibition at 100 µg/disc (Escherichia coli): 17 mm | inhibition (INH) (Rattus norvegicus [7]): 25% | Activity (Mus musculus [8]): 2.7 s | inhibition (INH) (Rattus norvegicus [9]): 27.54% | zone of inhibition at 100 µg/disc (Pseudomonas aeruginosa): 15 mm | zone of inhibition at 100 µg/disc (Aspergillus fumigatus): 13 mm

O=c1c2c(-c3ccc(Cl)cc3)c3c(nc2nc2[nH]nc([C@@H](O)[C@H](O)[C@H](O)CO)n12)/C(=C/c1ccc(Cl)cc1)CCC3
Activity (Mus musculus [1]): 8.433 s | Activity [2]: 3.51% | inhibition (INH) (Rattus norvegicus [3]): 40.62% | inhibition (INH) (Rattus norvegicus [4]): 52% | zone of inhibition at 100 µg/disc (Staphylococcus aureus): 20 mm | Activity (Mus musculus [5]): 5.933 s | zone of inhibition at 100 µg/disc (Candida albicans): 12 mm | deltaA (Nucleic Acid): 0.05 | inhibition [6]: 66.7% | zone of inhibition at 100 µg/disc (Escherichia coli): 20 mm | inhibition (INH) (Rattus norvegicus [7]): 46.67% | Activity (Mus musculus [8]): 3.6 s | inhibition (INH) (Rattus norvegicus [9]): 45.31% | zone of inhibition at 100 µg/disc (Pseudomonas aeruginosa): 19 mm | zone of inhibition at 100 µg/disc (Aspergillus fumigatus): 16 mm

CC(=O)OC[C@@H](OC(C)=O)[C@@H](OC(C)=O)[C@@H](/C=N/Nc1nc2nc3c(c(-c4ccc(Cl)cc4)c2c(=O)n1OC(C)=O)CCC/C3=C\c1ccc(Cl)cc1)OC(C)=O
Activity (Mus musculus [1]): 4.583 s | Activity [2]: 30.75% | inhibition (INH) (Rattus norvegicus [3]): 18.75% | inhibition (INH) (Rattus norvegicus [4]): 28% | zone of inhibition at 100 µg/disc (Staphylococcus aureus): 13 mm | Activity (Mus musculus [5]): 3.483 s | zone of inhibition at 100 µg/disc (Candida albicans): 10 mm | inhibition [6]: 35.2% | zone of inhibition at 100 µg/disc (Escherichia coli): 14 mm | inhibition (INH) (Rattus norvegicus [7]): 22.22% | Activity (Mus musculus [8]): 3.667 s | inhibition (INH) (Rattus norvegicus [9]): 28.98% | zone of inhibition at 100 µg/disc (Pseudomonas aeruginosa): 15 mm | zone of inhibition at 100 µg/disc (Aspergillus fumigatus): 8 mm

CC(=O)OC[C@@H](OC(C)=O)[C@H](OC(C)=O)[C@H](OC(C)=O)[C@@H](OC(C)=O)c1n[nH]c2nc3nc4c(c(-c5ccc(Cl)cc5)c3c(=O)n12)CCC/C4=C\c1ccc(Cl)cc1
Activity (Mus musculus [1]): 2.483 s | Activity [2]: 8.33% | inhibition (INH) (Rattus norvegicus [3]): 21.88% | inhibition (INH) (Rattus norvegicus [4]): 14% | zone of inhibition at 100 µg/disc (Staphylococcus aureus): 10 mm | Activity (Mus musculus [5]): 2.667 s | zone of inhibition at 100 µg/disc (Candida albicans): 11 mm | inhibition [6]: 42.6% | zone of inhibition at 100 µg/disc (Escherichia coli): 14 mm | inhibition (INH) (Rattus norvegicus [7]): 17.19% | Activity (Mus musculus [8]): 2.65 s | inhibition (INH) (Rattus norvegicus [9]): 18.48% | zone of inhibition at 100 µg/disc (Pseudomonas aeruginosa): 10 mm | zone of inhibition at 100 µg/disc (Aspergillus fumigatus): 11 mm

CC(=O)OC[C@@H](OC(C)=O)[C@@H](OC(C)=O)[C@H](/C=N/Nc1nc2nc3c(c(-c4ccc(Cl)cc4)c2c(=O)n1OC(C)=O)CCC/C3=C\c1ccc(Cl)cc1)OC(C)=O
Activity (Mus musculus [1]): 4.033 s | Activity [2]: 6.06% | inhibition (INH) (Rattus norvegicus [3]): 15.62% | inhibition (INH) (Rattus norvegicus [4]): 20.37% | zone of inhibition at 100 µg/disc (Staphylococcus aureus): 11 mm | Activity (Mus musculus [5]): 3.483 s | zone of inhibition at 100 µg/disc (Candida albicans): 7 mm | inhibition [6]: 40.7% | zone of inhibition at 100 µg/disc (Escherichia coli): 14 mm | inhibition (INH) (Rattus norvegicus [7]): 26.56% | Activity (Mus musculus [8]): 3.5 s | inhibition (INH) (Rattus norvegicus [9]): 26.09% | zone of inhibition at 100 µg/disc (Pseudomonas aeruginosa): 13 mm | zone of inhibition at 100 µg/disc (Aspergillus fumigatus): 11 mm

CC(=O)Oc1ccccc1C(=O)O [ASPIRIN]
Activity (Mus musculus [1]): 8.65 s | Activity (Mus musculus [5]): 7.683 s | Activity (Mus musculus [8]): 5.1 s

O=C(O)c1cn(C2CC2)c2cc(N3CCNCC3)c(F)cc2c1=O [CIPROFLOXACIN]
zone of inhibition at 100 µg/disc (Staphylococcus aureus): 24 mm | zone of inhibition at 100 µg/disc (Pseudomonas aeruginosa): 24 mm
